{
  "source": "ChEMBL document CHEMBL4823270",
  "about": "“A first-in-class anticancer dual HDAC2/FAK inhibitors bearing hydroxamates/benzamides capped by pyridinyl-1,2,4-triazoles” (Eur J Med Chem, 2021)",
  "key": {"KG-1": {"system": "KG-1", "assay": "Growth inhibition of human KG-1 cells at 10 uM incubated for 24 hrs by MTT assay relative to control", "assay_type": "functional", "conditions": "KG-1, 24 h", "summary_of_the_method": "(§1)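 Cells seeded at 1 × 10^4 per well, cultured overnight, then exposed to 10 μM compound or DMSO (negative control) for 24 h. After a PBS wash, MTT (2 mg/ml) was added for 4 h at 37°C and formazan dissolved in DMSO. OD read at 570 nm. Growth inhibition = 1 − (OD treated/OD control); at least three independent experiments.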"}, "[1]": {"biological_target": "Signal transducer and activator of transcription 3 (Homo sapiens) (UniProt P40763)", "sequence (P40763 whole entry)": "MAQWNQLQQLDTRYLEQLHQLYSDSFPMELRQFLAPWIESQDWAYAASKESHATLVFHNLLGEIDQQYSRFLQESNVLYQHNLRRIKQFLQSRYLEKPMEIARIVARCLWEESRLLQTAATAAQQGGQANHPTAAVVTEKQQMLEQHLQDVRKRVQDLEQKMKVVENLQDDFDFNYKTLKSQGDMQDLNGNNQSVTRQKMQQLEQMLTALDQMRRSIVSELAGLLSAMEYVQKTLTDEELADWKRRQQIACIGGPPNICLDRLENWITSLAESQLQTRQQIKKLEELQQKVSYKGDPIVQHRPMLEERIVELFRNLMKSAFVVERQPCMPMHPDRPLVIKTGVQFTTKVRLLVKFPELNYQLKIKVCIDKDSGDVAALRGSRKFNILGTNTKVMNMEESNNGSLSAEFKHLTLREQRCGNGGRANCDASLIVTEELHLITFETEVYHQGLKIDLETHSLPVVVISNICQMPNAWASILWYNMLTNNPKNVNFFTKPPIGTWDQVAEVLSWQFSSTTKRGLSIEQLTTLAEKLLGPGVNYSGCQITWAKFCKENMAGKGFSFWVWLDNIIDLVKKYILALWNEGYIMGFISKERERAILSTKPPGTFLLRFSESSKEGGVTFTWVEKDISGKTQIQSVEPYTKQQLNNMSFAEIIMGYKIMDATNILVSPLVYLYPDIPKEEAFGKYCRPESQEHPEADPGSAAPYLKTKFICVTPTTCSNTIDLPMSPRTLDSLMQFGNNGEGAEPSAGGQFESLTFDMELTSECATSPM", "assay": "Inhibition of STAT3 activation in human A498 cells measured after 24 hrs by Western blot analysis", "assay_type": "cell-based"}, "Focal adhesion kinase 1 [2]": {"biological_target": "T1, Focal adhesion kinase 1 (Homo sapiens, UniProt Q05397)", "assay": "Inhibition of FAK in human CAKI-1 cells assessed as reduction in FAK phosphorylation by Western blot analysis", "assay_type": "cell-based", "summary_of_the_method": "(§2)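 40 μg protein (Bradford) resolved by SDS-PAGE, transferred to PVDF, blocked 1 h in milk or BSA. Primary antibody overnight, HRP secondary 1 h, ECL detection; β-actin as loading control.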"}, "A498 [3]": {"system": "A498", "assay": "Growth inhibition of human A498 cells at 10 uM incubated for 24 hrs by MTT assay relative to control", "assay_type": "functional", "conditions": "read-out: GI", "summary_of_the_method": "as §1"}, "CAKI-1 [4]": {"system": "CAKI-1", "assay": "Induction of cell cycle arrest in human CAKI-1 cells assessed as decrease in cell population at G1 phase at 1.5 uM incubated for 24 hrs by propidium iodide based flow cytometry analysis", "assay_type": "functional", "summary_of_the_method": "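Cells at 1 × 10^5/mL treated with 0.75 or 1.5 μM compound or DMSO (negative control) for 24 h, harvested and washed in PBS. Fixed by dropwise ice-cold 80% ethanol with vortexing, held overnight, washed twice, PI-stained 20 min in the dark. Phase distribution read by flow cytometry.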"}, "Focal adhesion kinase 1 [5]": {"biological_target": "T1, Focal adhesion kinase 1", "assay": "Inhibition of FAK (unknown origin) by FRET-based Z'-Lyte assay", "summary_of_the_method": "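Recombinant FAK kinase activity measured with the FRET-based Z'-LYTE format; the same platform was used for a kinase panel (FAK, FLT, FRK, IGF-1R, BTK). IC50 values determined.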"}, "K562": {"system": "K562", "assay": "Growth inhibition of human K562 cells at 10 uM incubated for 24 hrs by MTT assay relative to control", "assay_type": "functional", "conditions": "read-out: GI", "summary_of_the_method": "as §1"}, "CAKI-1 [6]": {"system": "CAKI-1", "assay": "Induction of apoptosis in human CAKI-1 cells at 1.5 uM measured after 24 hrs by Annexin-V/propidium iodide staining based flow cytometry relative to control", "assay_type": "functional", "summary_of_the_method": "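Cells in supplemented medium with 10% FBS at 37 °C, 5% CO2, exposed to 0.75 or 1.5 μM compound, or DMSO as negative control, for 24 h. Apoptosis assessed by annexin V/PI staining per kit instructions, then flow cytometry; apoptotic cell percentage quantified against control.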"}, "Histone deacetylase 2": {"biological_target": "Histone deacetylase 2 (Homo sapiens, UniProt Q92769)", "sequence (Q92769 whole entry)": "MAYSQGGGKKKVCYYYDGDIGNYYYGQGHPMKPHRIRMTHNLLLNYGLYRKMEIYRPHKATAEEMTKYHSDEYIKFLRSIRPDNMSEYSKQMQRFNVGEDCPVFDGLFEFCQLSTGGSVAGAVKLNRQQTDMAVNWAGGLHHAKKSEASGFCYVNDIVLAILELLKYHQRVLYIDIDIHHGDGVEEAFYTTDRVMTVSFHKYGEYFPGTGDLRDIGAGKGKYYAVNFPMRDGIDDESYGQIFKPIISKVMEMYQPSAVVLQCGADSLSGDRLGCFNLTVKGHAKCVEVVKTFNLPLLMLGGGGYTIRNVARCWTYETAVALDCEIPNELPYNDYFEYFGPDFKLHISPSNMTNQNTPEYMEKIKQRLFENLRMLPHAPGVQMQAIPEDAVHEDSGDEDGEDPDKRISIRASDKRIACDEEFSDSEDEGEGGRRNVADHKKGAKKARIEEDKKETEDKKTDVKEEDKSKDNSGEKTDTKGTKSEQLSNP", "assay": "Inhibition of HDAC2 in human A498 cells assessed as reduction in HDAC2 expression by Western blot analysis", "assay_type": "cell-based", "summary_of_the_method": "as §2"}, "A498 [7]": {"system": "A498", "assay": "Induction of apoptosis in human A498 cells assessed as activation of caspase-3 measured after 24 hrs by ELISA relative to control", "assay_type": "functional", "summary_of_the_method": "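A-498 lysates were assayed for active caspase-3 protein by ELISA. Samples or standards were incubated 2 h at room temperature, then caspase-3 (active) detection antibody for 1 h, anti-rabbit IgG-HRP for 30 min, and chromogen for 30 min. After the stop solution, the plate was read and values were taken from a fitted standard curve in pg/ml versus a negative control.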"}, "Histone deacetylase 8": {"biological_target": "T2, Histone deacetylase 8 (Homo sapiens, UniProt Q9BY41)", "T2 sequence (Q9BY41 whole entry)": "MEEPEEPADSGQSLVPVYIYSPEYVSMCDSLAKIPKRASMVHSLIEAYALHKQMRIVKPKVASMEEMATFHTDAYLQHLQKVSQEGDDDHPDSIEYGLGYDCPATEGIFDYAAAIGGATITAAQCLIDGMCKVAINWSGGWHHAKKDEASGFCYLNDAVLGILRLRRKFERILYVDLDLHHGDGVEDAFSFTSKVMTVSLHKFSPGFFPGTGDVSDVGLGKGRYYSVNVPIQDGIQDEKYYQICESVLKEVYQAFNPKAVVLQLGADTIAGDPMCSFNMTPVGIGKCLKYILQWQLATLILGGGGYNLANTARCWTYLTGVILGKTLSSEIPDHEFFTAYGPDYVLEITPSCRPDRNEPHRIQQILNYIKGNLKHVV", "assay": "Inhibition of human full-length recombinant C-terminal His-tagged HDAC8 expressed in baculovirus infected Sf9 insect cells preincubated for 5 mins followed by HDAC substrate addition and further incubated for 45 mins by fluorescence microplate reader assay"}},
  "note": "Active and inactive are the calls of the source. No cut-off for these calls is given here.",
  "data": [
    {"smiles": "Cn1c(SCCCCCC(=O)NO)nnc1-c1ccncc1", "values": [
      {"measurement": "inhibition in vitro at 10 µM", "setting": "KG-1", "result": 84.2, "unit": "%"},
      {"measurement": "inhibition", "setting": "[1]", "result": "Active"},
      {"measurement": "inhibition", "setting": "Focal adhesion kinase 1 [2]", "result": "Active"},
      {"measurement": "inhibition of growth at 10 µM", "setting": "A498 [3]", "result": 99.8, "unit": "%"},
      {"measurement": "Activity", "setting": "CAKI-1 [4]", "result": "Active"},
      {"measurement": "IC50", "setting": "Focal adhesion kinase 1 [5]", "result": 0.0126, "unit": "µM"},
      {"measurement": "inhibition of growth at 10 µM", "setting": "K562", "result": 40.1, "unit": "%"},
      {"measurement": "Activity", "setting": "CAKI-1 [6]", "result": 37, "unit": "%"},
      {"measurement": "inhibition", "setting": "Histone deacetylase 2", "result": "Active"},
      {"measurement": "fold change (FC)", "setting": "A498 [7]", "result": 11},
      {"measurement": "IC50", "setting": "Histone deacetylase 8", "result": 7.1, "unit": "µM"}
    ]}
  ]
}
